Screening data (PubChem)
Sampled rows, rich in hits. Any-hit rate of the full collection: about 1.2%.
APOBEC3G inh – blocks human APOBEC3G single-stranded DNA deamination. Q9HC16. recombinant A3G, ssDNA deamination FAM/TAMRA fluorescence. inhibition, % at 20 µM. 330,000 compounds, 0.28% hits;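 active = inhibition of at least 40% at 20 µM, with no more than 30% in the related APOBEC3A deaminase screen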;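 note: plate controls were DMSO wells with A3G for no effect and wells lacking A3G enzyme for full effect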
A3A deaminase – inhibitors of human APOBEC3A DNA deaminase. P31941. recombinant A3A, FAM/TAMRA ssDNA deamination fluorescence. inhibition, % at 20 µM. 330,000 compounds, 0.41% hits. AID 493011;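 active = at least 40% inhibition at 20 µM here, with at most 30% in a related deaminase screen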;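 note: plate controls were A3A with DMSO for no effect and wells lacking A3A enzyme for full effect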
FN deposit inh – fibronectin deposition inhibition | AH1F fibroblasts, Alexa488-fibronectin deposition fluorescence, overnight | inhibition, % at 12.6 µM | 350,000 compounds, 0.086% hits;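 active = mean inhibition across replicates of 30% or more, regardless of how many single replicates reach that level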;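 note: positive control wells lacked labelled fibronectin entirely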
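Test system: AH1F fibroblast monolayer depositing Alexa488-labelled fibronectin into matrix. Input: 10000 cells per well. Technique: fluorescence, ex 485 nm, em 525 nm. Buffer or medium: DMEM plus 2% serum, read in PBS. Timing: 1 h cell adhesion before compound, then overnight fibronectin incubation. Compound: single dose, pinned. Read-out basis: inhibition from reduced deposited-fibronectin fluorescence.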
ABHD5-PLIN5 inh – blocks binding of human ABHD5 to perilipin-5 | Q00G26+Q8WTS1 | Split G. princeps luciferase complementation, luminescence, 4 h | inhibition, % at 4 µM | 360,000 compounds, 0.78% hits;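 active = inhibition above the mean inhibition across every tested compound plus 3 SD, cut at about 22% in these data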;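 note: 0% = DMSO only wells and the 100% control is not disclosed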
Target sequence (Q00G26 whole entry, looked up): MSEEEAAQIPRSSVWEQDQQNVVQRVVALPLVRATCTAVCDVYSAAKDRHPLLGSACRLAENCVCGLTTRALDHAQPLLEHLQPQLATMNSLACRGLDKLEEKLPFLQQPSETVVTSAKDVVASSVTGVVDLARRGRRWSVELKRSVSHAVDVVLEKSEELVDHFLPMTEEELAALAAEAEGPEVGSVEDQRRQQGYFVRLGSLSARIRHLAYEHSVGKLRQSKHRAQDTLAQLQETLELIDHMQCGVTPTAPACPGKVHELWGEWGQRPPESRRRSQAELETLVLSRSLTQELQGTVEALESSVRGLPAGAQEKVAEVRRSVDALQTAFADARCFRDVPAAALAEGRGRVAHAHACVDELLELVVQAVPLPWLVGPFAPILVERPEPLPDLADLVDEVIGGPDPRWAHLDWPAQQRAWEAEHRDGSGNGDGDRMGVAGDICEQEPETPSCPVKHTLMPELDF
Target sequence (Q8WTS1 whole entry, looked up): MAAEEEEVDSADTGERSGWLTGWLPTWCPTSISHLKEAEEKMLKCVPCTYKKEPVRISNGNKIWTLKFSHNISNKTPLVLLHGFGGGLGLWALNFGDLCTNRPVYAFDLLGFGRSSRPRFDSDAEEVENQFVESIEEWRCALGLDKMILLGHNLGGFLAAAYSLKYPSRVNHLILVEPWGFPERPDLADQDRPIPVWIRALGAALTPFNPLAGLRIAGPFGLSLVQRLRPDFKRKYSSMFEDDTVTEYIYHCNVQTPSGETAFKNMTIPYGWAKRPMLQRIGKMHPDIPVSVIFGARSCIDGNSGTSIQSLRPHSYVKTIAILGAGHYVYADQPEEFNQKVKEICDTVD
ABHD5 PLIN5 conf – ABHD5-PLIN5 interaction inhibition, confirmed | inhibition, % at 4 µM | biochemical ABHD5-PLIN5 interaction, luminescence | 2,200 compounds, 67% hits | AID 651612 | shares compounds with ABHD5-PLIN5 inh; in the data active = inhibition above about 23%;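 note: 0% = DMSO vehicle wells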
HNF4 split-luc – active in HNF4 split-luciferase counter-screen for ABHD5-PLIN5 inhibitors. shares compounds with ABHD5-PLIN5 inh. inhibition, % at 4 µM. AID 651674. 2,200 compounds, 77% hits. HNF4 dimerization, luminescence, biochemical;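 active = mean inhibition across replicate wells exceeding the computed hit threshold, cut at about 13% in these data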;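 note: light from luciferase halves that rejoin when HNF4 fusion proteins dimerize; 0% = DMSO only wells and the 100% control is not given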
Active calls of the source: *; · = not tested or not shown.

SMILES	APOBEC3G inh	A3A deaminase	FN deposit inh	ABHD5-PLIN5 inh	ABHD5 PLIN5 conf	HNF4 split-luc
CCn1c(SCC(=O)Nc2ccc(OC)cc2)nnc1-c1ccco1	-8	-7	·	0	·	·
Oc1c(C(c2ccccc2)N2CCOCC2)ccc2ccccc12 (configuration not stated)	·	·	5	40*	102*	106*
CCc1ccc(Nc2nnc(SC(C)C(=O)NC3CC3)s2)cc1 (configuration not stated)	-11	-2	24	78*	5	0
O=C(N/N=C/c1ccc([N+](=O)[O-])o1)c1cc2ccccc2o1	-1	16	6	1	·	·
C/C(CC(=O)Nc1cccc(Cl)c1Cl)=N\NC(=O)C(=O)N1CCCC1	-9	-2	10	2	·	·
O=C1CN(S(=O)(=O)c2cc(Br)ccc2Br)CCN1	-1	0	-5	-9	·	·
CO[C@H]1CN(C)C(=O)c2cc(NC(C)=O)ccc2OC[C@H](C)N(C(=O)CN2CCOCC2)C[C@@H]1C	·	·	-57	·	·	·
O=C(O)[C@H](Cc1ccccc1)N1C(=O)c2c(Cl)c(Cl)c(Cl)c(Cl)c2C1=O	-1	3	-12	71*	-7	4
O=C(Nc1ccc2c(c1)[C@H]1C[C@H](CC(=O)N3CCOCC3)O[C@H](CO)[C@H]1O2)NC1CCCC1	·	·	6	·	·	·
Cc1noc(C)c1NC(=O)N[C@@H]1CC[C@@H](CCNC(=O)C2CC2)O[C@H]1CO	·	·	1	·	·	·
O=C(Oc1ccc(Br)cc1C(=O)/C=C/c1ccccc1F)c1ccco1	-3	1	-1	73*	99*	93*
CCOC(=O)C(=Cc1c[nH]c2ccc(S(=O)(=O)N(C)C)cc12)C(=O)OCC	-7	1	-5	52*	63*	58*
O=C(c1ccccc1)c1ccccc1N1C(=O)C=CC1=O	10	1	58*	44*	45*	105*
CCN(CC)CCN1C(=O)/C(=C\c2ccc(Cl)c([N+](=O)[O-])c2)SC1=Nc1ccc(OC)cc1	-11	-3	4	39*	27*	14*
O=C1/C(=C\c2ccc(Cl)c(Cl)c2)CN(C(=O)CCN2CCOCC2)C/C1=C/c1ccc(Cl)c(Cl)c1	·	·	4	99*	103*	108*
C#CCOCCOCCOCCNc1nc(N2CCN(C(=O)CCCCCCCCCCNC(=O)[C@@H](CCSC)n3cc(CCO)nn3)CC2)nc(N2CCN(C(=O)CCCCCCCCCCNC(=O)[C@H](CO)n3cc(CCCCCN)nn3)CC2)n1	-5	-2	·	46*	12	1
CO[C@H]1CN(C)C(=O)c2cc(NC(=O)Nc3ccc(F)cc3)ccc2OC[C@H](C)NC[C@@H]1C	·	·	-16	·	·	·
Cc1cccc(C)c1OCc1cn(CC(=O)c2ccc(O)cc2)nn1	·	·	-4	45*	66*	37*
Nc1ccccc1C(=O)/C=C/c1ccc2c(c1)OCO2	-6	-3	3	1	·	·
Cn1cccc1/C=C1\CC(C(C)(C)C)C/C(=C\c2cccn2C)C1=O (configuration not stated)	-34	-16	-37	25*	12	26*
C[C@@H]1CN([C@@H](C)CO)C(=O)c2cc(-c3ccccc3)cnc2O[C@@H]1CN(C)C(=O)c1cccc(F)c1	·	·	19	·	·	·
CCCc1nnc(NC(=O)c2nc(S(=O)(=O)Cc3ccc(C)cc3)ncc2Cl)s1	-4	-5	16	44*	77*	53*
Cc1ccc(C(=O)Nc2ccccc2C(=O)NCc2ccco2)cc1S(=O)(=O)N1CCCCC1	-3	-1	13	0	·	·
O=C1N/C(=C/c2ccc(N3CCOCC3)o2)C(=O)N1c1cccc(Cl)c1	-1	-3	4	70*	71*	100*
COc1ccccc1C(=O)Nc1sc(C(=O)N2CCCC2)c(C)c1C#N	-2	-4	·	60*	3	2
CCCC#Cc1ccc2c(c1)[C@H]1[C@H](CCN1S(=O)(=O)c1ccc(F)cc1)[C@@H](CO)N2	·	·	-18	·	·	·
Cc1cccc(CC(C)NC(=O)c2cc(COc3ccc(C)c(C)c3)on2)n1 (configuration not stated)	0	-6	2	-5	·	·
C[C@H](CO)N1C[C@H](C)[C@H](CN(C)C(=O)c2ccncc2)OCc2cn(nn2)CCCC1=O	·	·	3	·	·	·
CC(=O)OCC1=C[C@@H]2OC(=O)C3=CO[C@@H](O[C@@H]4O[C@H](CO)[C@@H](O)[C@H](O)[C@H]4O)[C@H]1[C@@H]32	-5	-2	11	-2	·	·
